# According to paper PMC3263504 (Cell Death and Differentiation, 2011):
# No end group written: not given here. *: point of attachment. Biotin = O=C1N[C@H]2[C@H](CS[C@H]2CCCCC(=O)*)N1
# How the values were obtained:
# [1] = tested on: GST-Dom3; test: GST pull-down of full-length 3xFLAG-Bcl-2 proteins from COS-1 lysates; format: binding, mouse; details: lysates of transfected COS-1 cells, result in words
# In short: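 Lysates (200 μg) of COS-1 cells transiently transfected with 3xFLAG-Bcl-2, K/D mutant or empty vector, incubated with purified GST-Dom3 (IP3R1 a.a. 923–1581, E. coli BL21(DE3)-expressed, PBS-dialyzed). Beads washed four times in 150 mM NaCl buffer without BSA, eluted in LDS 3 min at 95°C. Anti-FLAG western blot; bands quantified, normalized to GST binding; at least five independent experiments.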
# [2] = tested on: C6 glioma cells; test: PAC-1-induced apoptosis in C6 glioma cells; format: cell-based, rat; details: PAC-1 150 μM, 6 h
# In short: (§1)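 C6 glioma monolayers in situ electroporated (100 V peak-to-peak, 500 µm electrode gap, low-conductivity sorbitol buffer) with 100 μM DTR and 20 μM peptide. Trigger applied in medium for 6 h: STS 2 μM or PAC-1 150 µM. Apoptosis stained with FITC-VAD-FMK (10 μM, 40 min, 37°C), PFA-fixed, DAPI. Five images inside and five outside the electroporated area; AI inside relative to outside, then vs vehicle (100%).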
# [3] = tested on: GST; test: SPR, parental GST; format: binding; details: GST up to 40 μM, result in words
# In short: (§2)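 SPR at 25°C. Biotinylated BH4 peptides (200 ng, 58.2 pmol, >80% pure) immobilized on a streptavidin chip in PBS/0.005% P20, pH 7.0. Analyte was GST-Dom3 or parental GST in PBS, 30 μl/min, several concentrations in random order; response in RU. Scrambled-peptide reference cell subtracted. Regeneration with 25 mM NaOH/0.002% SDS. At least three independent chips.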
# [4] = biological target: GST-Dom3 IP3R1 (Mus musculus, UniProt P11881); test: SPR, GST-Dom3 of IP3R1 on immobilized biotinylated BH4 peptides; format: binding; details: association phase, corrected for scrambled peptide, result in words
# Chain of GST-Dom3 IP3R1 (P11881 923-1581): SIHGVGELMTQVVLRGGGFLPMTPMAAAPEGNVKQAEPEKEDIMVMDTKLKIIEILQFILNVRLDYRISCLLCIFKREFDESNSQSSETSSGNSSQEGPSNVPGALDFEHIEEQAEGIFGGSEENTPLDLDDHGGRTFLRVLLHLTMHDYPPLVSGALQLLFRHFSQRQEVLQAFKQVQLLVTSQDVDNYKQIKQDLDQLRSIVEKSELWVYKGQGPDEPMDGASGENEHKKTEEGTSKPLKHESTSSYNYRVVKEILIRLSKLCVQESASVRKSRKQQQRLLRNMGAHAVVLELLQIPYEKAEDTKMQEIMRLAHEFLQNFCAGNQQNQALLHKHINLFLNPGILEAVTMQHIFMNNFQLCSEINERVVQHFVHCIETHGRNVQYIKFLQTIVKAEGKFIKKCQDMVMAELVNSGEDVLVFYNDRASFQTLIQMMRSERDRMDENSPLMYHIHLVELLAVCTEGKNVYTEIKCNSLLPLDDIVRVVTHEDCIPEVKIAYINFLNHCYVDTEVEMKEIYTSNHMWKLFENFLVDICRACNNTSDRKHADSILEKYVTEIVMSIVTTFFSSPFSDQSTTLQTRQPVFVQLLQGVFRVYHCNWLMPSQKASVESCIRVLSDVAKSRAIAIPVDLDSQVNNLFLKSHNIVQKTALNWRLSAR
# In short: as §2
# [5] = tested on: IP3R; test: Unidirectional 45Ca2+-flux assay in saponin-permeabilized MEF cells; format: cell-based, mouse; details: for effect of alanine mutation on the inhibitory action of BH4-Bcl-2 on IICR: 60 μM mutant peptide, result in words; for effect on IICR (dose-response): 3 μM IP3, result in words
# In short: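 MEF cells at 30°C permeabilized 10 min with 20 µg/ml saponin (imidazole-KCl, pH 6.8, 1 mM ATP, 1 mM EGTA). Stores loaded 45 min with 150 nM free 45Ca2+, 5 mM ATP, 10 mM NaN3. Efflux medium contained 1 mM EGTA and 4 μM thapsigargin, changed every 2 min. Peptides (alanine mutants 60 μM) added 4 min before IP3 (3 μM, 2 min, after 10 min efflux). Residual Ca2+ released with 2% SDS; read-out fractional loss (%/2 min).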
# [6] = tested on: C6 glioma cells; test: Staurosporine-induced apoptosis in C6 glioma cells; format: cell-based, rat; details: 6 h, result in words
# In short: as §1
# [7] = biological target: GST-Dom3 IP3R2 (a.a. 913–1562) (mouse, UniProt Q9Z329 913-1562); test: SPR
# Chain of GST-Dom3 IP3R2 (a.a. 913–1562) (Q9Z329 913-1562): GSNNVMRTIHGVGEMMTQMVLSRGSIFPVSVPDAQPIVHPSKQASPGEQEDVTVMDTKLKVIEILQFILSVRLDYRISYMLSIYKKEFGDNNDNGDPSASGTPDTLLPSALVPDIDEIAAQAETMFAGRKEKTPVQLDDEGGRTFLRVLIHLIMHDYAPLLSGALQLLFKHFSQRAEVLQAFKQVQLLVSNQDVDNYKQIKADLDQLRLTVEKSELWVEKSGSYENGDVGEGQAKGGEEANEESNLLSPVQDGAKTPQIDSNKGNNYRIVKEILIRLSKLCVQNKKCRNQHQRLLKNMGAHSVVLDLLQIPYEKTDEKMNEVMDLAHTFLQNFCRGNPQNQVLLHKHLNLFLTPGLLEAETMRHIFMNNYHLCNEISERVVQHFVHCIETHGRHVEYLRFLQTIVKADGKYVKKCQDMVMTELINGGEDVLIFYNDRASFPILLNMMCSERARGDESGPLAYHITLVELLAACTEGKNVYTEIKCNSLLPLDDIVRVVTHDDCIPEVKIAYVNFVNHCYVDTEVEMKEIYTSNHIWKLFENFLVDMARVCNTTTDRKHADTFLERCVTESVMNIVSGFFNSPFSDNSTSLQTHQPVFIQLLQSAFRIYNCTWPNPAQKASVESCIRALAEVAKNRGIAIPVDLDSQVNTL
# [8] = biological target: GST-Dom3 IP3R3 (a.a. 910–1427) (rat, UniProt Q63269 910-1427); test: SPR
# Chain of GST-Dom3 IP3R3 (a.a. 910–1427) (Q63269 910-1427): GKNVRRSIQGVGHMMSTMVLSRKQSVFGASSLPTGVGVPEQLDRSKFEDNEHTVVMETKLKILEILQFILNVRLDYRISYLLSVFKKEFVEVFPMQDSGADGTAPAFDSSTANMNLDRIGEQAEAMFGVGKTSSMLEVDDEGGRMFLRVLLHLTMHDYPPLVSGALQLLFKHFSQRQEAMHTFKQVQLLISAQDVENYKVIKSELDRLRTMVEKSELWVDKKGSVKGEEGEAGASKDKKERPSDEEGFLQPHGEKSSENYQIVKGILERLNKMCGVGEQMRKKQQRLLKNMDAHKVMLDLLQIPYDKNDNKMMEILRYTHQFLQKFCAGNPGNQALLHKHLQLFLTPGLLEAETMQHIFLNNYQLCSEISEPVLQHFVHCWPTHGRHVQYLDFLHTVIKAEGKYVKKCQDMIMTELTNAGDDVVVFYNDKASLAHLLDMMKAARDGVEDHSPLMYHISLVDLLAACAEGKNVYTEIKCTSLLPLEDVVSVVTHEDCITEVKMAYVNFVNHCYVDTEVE
# [9] = biological target: GST-Dom3 (a.a. 923–1581 of IP3R1) (mouse, UniProt P11881 923-1581); test: SPR
# Chain of GST-Dom3 (a.a. 923–1581 of IP3R1) (P11881 923-1581): as the sequence (P11881 923-1581) above
molecule,measurement,setting,value
"3xFLAG-Bcl-2 K/D: full-length 3xFLAG-Bcl-2 with Lys17 mutated into Asp, expressed in COS-1 cells",binding to GST-Dom3 compared with wild-type 3xFLAG-Bcl-2,[1],severely compromised
C=CCc1cccc(/C=N/NC(=O)CN2CCN(Cc3ccccc3)CC2)c1O [PAC-1],"apoptosis, share of the cell population",[2],~15%
Biotin-MSQSNRELVVDFLSYKLSQKGYSW [biotin-BH4-Bcl-Xl],binding of GST (control),[3],bound to neither
Biotin-MSQSNRELVVKFLSYKLSQKGYSW [biotin-BH4-Bcl-Xl D/K],specific binding of GST-Dom3 (resonance units),[4],able to bind GST-Dom3
"Biotin-RTGYANAEIVMKYIAEKLSAAGKEW [biotin-BH4-Bcl-2BIND, reference compound]",specific binding of GST-Dom3 (resonance units),[4],did not specifically bind
H20A (RTGYDNREIVMKYIAYKLSQRGYEW),effect of alanine mutation on the inhibitory action of BH4-Bcl-2 on IICR,[5],largest effect on the inhibitory action
K17A (RTGYDNREIVMAYIHYKLSQRGYEW),effect of alanine mutation on the inhibitory action of BH4-Bcl-2 on IICR,[5],largest effect on the inhibitory action
NVYTEIKCNSLLPLDDIVRV [IDP],effect of IDP on BH4-Bcl-2-mediated protection against STS,"[6]; IDP co-loaded with BH4-Bcl-2, STS 2 μM",completely suppressed
same,effect of IDP on the protection by BH4-Bcl-Xl against STS,"[6]; IDP co-loaded with BH4-Bcl-Xl, STS 2 μM",independent of IDP
R26A (RTGYDNREIVMKYIHYKLSQAGYEW),effect of alanine mutation on the inhibitory action of BH4-Bcl-2 on IICR,[5],largest effect on the inhibitory action
"RTGYANAEIVMKYIAEKLSAAGKEW [BH4-Bcl-2BIND, reference compound]",effect on IICR (dose-response),[5],did not inhibit IICR
RTGYDNREIVMKYIHYKLSQRGYEW [BH4-Bcl-2 K/D],effect on IICR (dose-response),[5],largely ineffective
"WYEKQRSLHGIMYYVIEDRNTKGYR [BH4-Bcl-2SCR, reference compound]",effect on IICR (dose-response),[5],did not inhibit IICR
Y21A (RTGYDNREIVMKYIHAKLSQRGYEW),effect of alanine mutation on the inhibitory action of BH4-Bcl-2 on IICR,[5],largest effect on the inhibitory action
Biotin-RTGYDNREIVMKYIHYKLSQRGYEW [Biotin-BH4-Bcl-2],binding result,[7],binds
same,binding result,[8],binds
Biotin-MSQSNRELVVKFLSYKLSQKGYSW [Biotin-BH4-Bcl-Xl D/K],binding result,[9],binds
